Measurements reported in the M2OR odorant receptor database.
Positions count from the first letter of the chain named.

Legend:
Details in all cases: stereoisomer not certain
OR52I1 (Homo sapiens) = molecular target: T1, OR52I1 (Homo sapiens) (UniProt Q8NGK6)
T1 sequence (whole entry): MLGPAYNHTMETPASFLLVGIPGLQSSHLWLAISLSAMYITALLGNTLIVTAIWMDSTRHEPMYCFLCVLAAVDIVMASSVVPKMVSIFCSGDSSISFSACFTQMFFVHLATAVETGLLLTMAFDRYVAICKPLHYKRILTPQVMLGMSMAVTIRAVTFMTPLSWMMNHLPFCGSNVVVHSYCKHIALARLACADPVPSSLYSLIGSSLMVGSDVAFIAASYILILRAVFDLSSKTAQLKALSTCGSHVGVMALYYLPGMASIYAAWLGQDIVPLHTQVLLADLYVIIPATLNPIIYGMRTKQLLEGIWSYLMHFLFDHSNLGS
Summary of the method: (§1)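 Each entry records the cell line, G-protein, co-transfected protein and tags used. Methods varied with the source, often transient luciferase assays in mammalian cell lines. A receptor–molecule pair is called responsive (active) if the original authors judged its signal statistically different from baseline and non-responsive (inactive) otherwise.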

OR52I2 (Homo sapiens) = molecular target: T2, OR52I2 (Homo sapiens) (UniProt Q8NH67)
T2 sequence (whole entry): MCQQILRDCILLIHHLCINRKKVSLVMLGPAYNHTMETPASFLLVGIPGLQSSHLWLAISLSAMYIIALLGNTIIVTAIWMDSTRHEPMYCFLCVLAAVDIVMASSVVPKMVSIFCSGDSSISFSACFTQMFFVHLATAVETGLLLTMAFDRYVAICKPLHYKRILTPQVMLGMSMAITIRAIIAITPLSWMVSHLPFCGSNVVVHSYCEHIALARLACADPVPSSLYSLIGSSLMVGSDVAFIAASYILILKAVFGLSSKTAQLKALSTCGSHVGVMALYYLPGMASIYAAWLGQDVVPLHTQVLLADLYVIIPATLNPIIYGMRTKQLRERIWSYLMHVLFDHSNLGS
Summary of the method: as §1

OR52J3 (Homo sapiens) = OR52J3 (Homo sapiens) (UniProt Q8NH60)
OR52J3 (Homo sapiens), sequence (Q8NH60 whole entry): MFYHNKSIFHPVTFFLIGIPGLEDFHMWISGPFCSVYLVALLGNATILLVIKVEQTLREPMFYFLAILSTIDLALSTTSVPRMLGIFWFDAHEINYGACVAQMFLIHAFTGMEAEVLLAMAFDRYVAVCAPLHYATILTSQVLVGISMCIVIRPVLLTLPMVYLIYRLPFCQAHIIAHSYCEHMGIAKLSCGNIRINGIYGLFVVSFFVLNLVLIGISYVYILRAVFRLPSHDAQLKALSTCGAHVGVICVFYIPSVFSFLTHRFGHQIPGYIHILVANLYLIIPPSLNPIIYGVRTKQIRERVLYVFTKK
Summary of the method: as §1

OR52K1 (Homo sapiens) = molecular target: T3, OR52K1 (Homo sapiens) (UniProt Q8NGK4)
T3 sequence (whole entry): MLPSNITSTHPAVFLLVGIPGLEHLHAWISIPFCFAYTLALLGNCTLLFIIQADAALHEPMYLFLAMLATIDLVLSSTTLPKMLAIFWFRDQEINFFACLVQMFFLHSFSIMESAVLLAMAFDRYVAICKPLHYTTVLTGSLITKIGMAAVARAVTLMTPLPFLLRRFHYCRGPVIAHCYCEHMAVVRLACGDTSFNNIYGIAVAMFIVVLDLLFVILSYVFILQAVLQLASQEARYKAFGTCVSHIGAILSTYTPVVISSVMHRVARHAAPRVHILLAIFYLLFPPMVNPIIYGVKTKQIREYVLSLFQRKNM
Summary of the method: as §1

OR52K2 (Homo sapiens) = molecular target: T4, OR52K2 (Homo sapiens) (UniProt Q8NGK3)
T4 sequence (whole entry): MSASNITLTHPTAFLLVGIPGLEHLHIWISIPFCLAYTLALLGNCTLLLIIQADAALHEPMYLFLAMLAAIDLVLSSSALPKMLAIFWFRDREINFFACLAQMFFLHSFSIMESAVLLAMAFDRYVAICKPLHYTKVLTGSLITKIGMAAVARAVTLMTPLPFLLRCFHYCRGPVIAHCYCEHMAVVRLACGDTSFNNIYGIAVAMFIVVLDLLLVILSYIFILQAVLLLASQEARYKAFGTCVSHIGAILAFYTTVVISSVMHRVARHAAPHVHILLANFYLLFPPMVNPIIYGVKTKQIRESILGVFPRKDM
Summary of the method: as §1

OR52L1 (Homo sapiens) [1] = molecular target: T5, OR52L1 (Homo sapiens) (UniProt Q8NGH7)
T5 sequence (whole entry): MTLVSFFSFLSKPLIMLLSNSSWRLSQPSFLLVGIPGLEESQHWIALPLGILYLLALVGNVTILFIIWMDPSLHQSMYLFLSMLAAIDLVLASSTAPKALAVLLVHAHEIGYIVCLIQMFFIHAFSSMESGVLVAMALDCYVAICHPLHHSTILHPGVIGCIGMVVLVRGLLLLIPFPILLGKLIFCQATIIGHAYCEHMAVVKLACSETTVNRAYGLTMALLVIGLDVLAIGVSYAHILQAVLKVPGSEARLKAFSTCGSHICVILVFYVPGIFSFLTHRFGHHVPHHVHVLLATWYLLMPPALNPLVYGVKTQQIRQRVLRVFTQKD
Summary of the method: as §1

OR52M1 (Homo sapiens) = molecular target: T6, OR52M1 (Homo sapiens) (UniProt Q8NGK5)
T6 sequence (whole entry): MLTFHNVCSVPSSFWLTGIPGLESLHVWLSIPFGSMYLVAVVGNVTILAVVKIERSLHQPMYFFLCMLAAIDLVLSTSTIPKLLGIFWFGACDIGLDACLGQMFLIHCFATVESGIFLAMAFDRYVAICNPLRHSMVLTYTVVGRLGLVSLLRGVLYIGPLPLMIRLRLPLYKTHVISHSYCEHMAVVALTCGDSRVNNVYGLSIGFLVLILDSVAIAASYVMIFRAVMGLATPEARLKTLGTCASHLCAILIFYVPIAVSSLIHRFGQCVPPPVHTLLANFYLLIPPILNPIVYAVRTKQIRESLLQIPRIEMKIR
Summary of the method: as §1

OR52N1 (Homo sapiens) = molecular target: T7, OR52N1 (Homo sapiens) (UniProt Q8NH53)
T7 sequence (whole entry): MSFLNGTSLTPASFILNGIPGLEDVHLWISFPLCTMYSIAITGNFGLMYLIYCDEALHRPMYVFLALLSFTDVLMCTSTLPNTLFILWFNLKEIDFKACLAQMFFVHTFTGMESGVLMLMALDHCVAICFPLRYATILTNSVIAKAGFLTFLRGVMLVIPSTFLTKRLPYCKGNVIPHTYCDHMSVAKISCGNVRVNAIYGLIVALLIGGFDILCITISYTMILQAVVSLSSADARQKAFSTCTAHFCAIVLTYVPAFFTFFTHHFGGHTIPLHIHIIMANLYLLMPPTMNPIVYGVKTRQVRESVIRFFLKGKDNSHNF
Summary of the method: as §1

OR52N2 (Homo sapiens) = molecular target: T8, OR52N2 (Homo sapiens) (UniProt Q8NGI0)
T8 sequence (whole entry): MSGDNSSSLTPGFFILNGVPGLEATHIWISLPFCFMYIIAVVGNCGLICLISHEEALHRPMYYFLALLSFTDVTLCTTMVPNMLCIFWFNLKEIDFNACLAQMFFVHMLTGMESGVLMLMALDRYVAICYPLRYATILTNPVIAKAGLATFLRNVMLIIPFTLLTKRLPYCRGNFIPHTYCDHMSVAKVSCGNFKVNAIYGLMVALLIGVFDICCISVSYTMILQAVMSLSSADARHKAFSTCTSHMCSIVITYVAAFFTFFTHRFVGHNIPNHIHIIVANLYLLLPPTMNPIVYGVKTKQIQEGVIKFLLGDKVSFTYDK
Summary of the method: as §1

OR52L1 (Homo sapiens) [2] = molecular target: T9, OR52L1 (Homo sapiens) (UniProt Q8NGH7); remark: listed apart in the source
T9 sequence (whole entry): T5 sequence (whole entry) with C140R, C161R, K183T, W297R
Summary of the method: as §1

Measured: odorant receptor agonist call

CCCCCC(=O)C(C)C(C)=O (centres undefined)
not listed: OR52L1 (Homo sapiens) [2]
inactive: all other assays above

CC(CO)CS (centres undefined)
not listed: OR52L1 (Homo sapiens) [2]
inactive: all other assays above

CC1=C(O)C(=O)OC1C (centres undefined)
not listed: OR52L1 (Homo sapiens) [1]
inactive: all other assays above

CCCCC(S)C(C)CO (centres undefined)
active: OR52L1 (Homo sapiens) [1]
not listed: OR52L1 (Homo sapiens) [2]
inactive: all other assays above

CCCCCC(S)C(C)CO (centres undefined)
not listed: OR52L1 (Homo sapiens) [2]
inactive: all other assays above

CCCC(S)CCOC(C)=O (centres undefined)
not listed: OR52L1 (Homo sapiens) [1]
inactive: all other assays above

CC1CCCCCCCCCCCCC(=O)C1 (centres undefined)
not listed: OR52L1 (Homo sapiens) [2]
inactive: all other assays above

CCC1OC(C)=C(O)C1=O (centres undefined)
not listed: OR52L1 (Homo sapiens) [1]
inactive: all other assays above

CC1=NC(C)C(C)S1 (centres undefined)
not listed: OR52L1 (Homo sapiens) [1]
inactive: all other assays above

CCC(S)C(C)CO (centres undefined)
not listed: OR52L1 (Homo sapiens) [2]
inactive: all other assays above

CC(=O)c1c(C)c([N+](=O)[O-])c(C(C)(C)C)c([N+](=O)[O-])c1C
not listed: OR52L1 (Homo sapiens) [2]
inactive: all other assays above

Cc1cnc(C)c(C)n1
not listed: OR52L1 (Homo sapiens) [1]
inactive: all other assays above

CCCCCCC=CCCC=O
not listed: OR52L1 (Homo sapiens) [2]
inactive: all other assays above

CC1=C(O)C(=O)C(C)O1 (centres undefined)
not listed: OR52L1 (Homo sapiens) [1]
inactive: all other assays above

CCCCCC1CCCC(=O)O1 (centres undefined)
active: OR52K1 (Homo sapiens) | OR52L1 (Homo sapiens) [1] | OR52M1 (Homo sapiens)
not listed: OR52L1 (Homo sapiens) [2]
inactive: all other assays above

CCC1OC(=O)C(O)=C1C (centres undefined)
not listed: OR52L1 (Homo sapiens) [1]
inactive: all other assays above
